Screening results: PubChem, several laboratories
The list is not random: actives were taken first. Their share in the collection is about 0.74%.
HKDC1 inh = inhibitors of human hexokinase HKDC1. actives 0.16% (n = 340,000). AID 493160. recombinant HKDC1, G6PDH/diaphorase resazurin coupled fluorescence. Q2TB90. inhibition, % at 20 µM;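 active means inhibition above about 35% when tested at 20 µM, limit read from the data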;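 further: plate controls were DMSO wells with enzyme for no effect and DMSO wells lacking enzyme for full effect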
Target sequence (Q2TB90 whole entry, looked up): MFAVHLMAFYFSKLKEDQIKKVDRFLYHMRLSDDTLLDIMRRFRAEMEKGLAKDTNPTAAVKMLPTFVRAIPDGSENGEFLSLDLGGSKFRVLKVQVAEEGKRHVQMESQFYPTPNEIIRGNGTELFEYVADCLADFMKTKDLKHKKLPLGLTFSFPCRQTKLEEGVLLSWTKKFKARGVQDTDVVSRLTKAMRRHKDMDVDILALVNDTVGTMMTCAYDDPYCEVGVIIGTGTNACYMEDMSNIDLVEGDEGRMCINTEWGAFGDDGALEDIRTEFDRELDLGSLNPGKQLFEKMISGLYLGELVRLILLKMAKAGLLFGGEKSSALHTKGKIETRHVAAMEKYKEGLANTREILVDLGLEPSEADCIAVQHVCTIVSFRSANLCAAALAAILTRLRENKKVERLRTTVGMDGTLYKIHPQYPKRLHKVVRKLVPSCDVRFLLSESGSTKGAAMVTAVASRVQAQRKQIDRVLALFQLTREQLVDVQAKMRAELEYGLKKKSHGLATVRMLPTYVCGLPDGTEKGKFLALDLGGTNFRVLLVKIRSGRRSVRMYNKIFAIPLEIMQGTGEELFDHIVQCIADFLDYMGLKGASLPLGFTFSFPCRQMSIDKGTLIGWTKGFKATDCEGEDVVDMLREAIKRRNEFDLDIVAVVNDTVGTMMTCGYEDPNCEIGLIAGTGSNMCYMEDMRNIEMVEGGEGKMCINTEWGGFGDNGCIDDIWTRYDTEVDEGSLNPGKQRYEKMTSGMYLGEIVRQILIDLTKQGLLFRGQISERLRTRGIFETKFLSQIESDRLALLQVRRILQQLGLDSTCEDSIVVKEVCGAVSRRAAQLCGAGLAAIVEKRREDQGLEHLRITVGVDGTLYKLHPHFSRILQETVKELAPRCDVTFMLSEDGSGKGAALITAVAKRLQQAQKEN
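Incubation: 90 min at room temperature in dark / Material: recombinant HKDC1 (HK5) hexokinase enzyme, produced in-house / Quantity: enzyme 5 µg/mL final / Compound: one dose of 20 µM, 1% DMSO / Reagent: glucose and ATP substrates / Buffer or medium: Tris pH 8.0 buffer with MgCl2, Tween-20, BSA, BME / Technique: resorufin fluorescence at 613 nm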
Diaph inh CS = inhibits diaphorase or chemically oxidizes, flagging diaphorase assay artifacts | diaphorase resazurin-to-resorufin fluorescence, NADH, 16 min; bacterial (C. kluyveri) enzyme, not human | inhibition, % at 20 µM | actives 0.69% (n = 190,000);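 active means primary screen inhibition at 20 µM above a set limit, cut at about 50% in these data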;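 further: plate controls were DMSO with full reaction for no effect and wells lacking NADH for full effect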
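System: Diaphorase enzyme from Clostridium kluyveri | Amount: Enzyme working solution with 0.14 U/mL diaphorase | Benchmarks: No-NADH positive control and DMSO neutral control | Signal: Fluorescence of resorufin formed from resazurin, Ex 544/Em 590 nm | Schedule: 16-min room-temperature incubation before reading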
Arbovirus anti = arbovirus infection inhibition. arbovirus infection cell-based antiviral screen. inhibition, % at 10 µM. actives 0.37% (n = 200,000). AID 1251; in the data active means inhibition above about 30%
Diaphorase act = activates diaphorase or chemically reduces, flagging diaphorase assay artifacts | Diaphorase/resazurin coupled assay, resorufin fluorescence, 16 min; stronger effect = higher value; 1 = vehicle wells, 0 = NADH-free wells | activation factor at 20 µM | actives 0.005% (n = 190,000) | AID 1229;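 active means diaphorase activity raised at least twofold by the compound at 20 µM; inactive means activation factor below 2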
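Assay system: bacterial diaphorase enzyme (C. kluyveri) / Input: enzyme 0.07 U/mL final / Medium: 50 mM HEPES pH 7.4 with 4.542 mM MgCl2, 0.005% Tween 20 / Doses: single compound dose of 20 µM, 1% DMSO final / Incubation: 16 min enzyme reaction, ambient temperature / Signal: fluorescence, excitation 544 nm and emission 590 nm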
G6PDH CS = L. mesenteroides G6PDH inhibition counter-screen. Purified L. mesenteroides G6PDH, diaphorase/resazurin coupled fluorescence, 45 min. inhibition, % at 5 µM. actives 0.12% (n = 200,000); in the data active means inhibition above about 50%
* = called active by the depositor; · = not tested or not shown.

SMILES | HKDC1 inh | Diaph inh CS | Arbovirus anti | Diaphorase act | G6PDH CS
CCN1CCCC1CNC(=O)Cn1cc(C)c(=O)[nH]c1=O (stereo not drawn) | -4.5 | · | · | · | ·
CSC1=NSC2=NC(=O)/C(=C\c3cccs3)C(=N)N12 | 2.7 | 10.6 | 40.9* | 0.9 | -4.4
Cc1cc(C)n2[nH]c(=O)c(N=Nc3cccc(Cl)c3)c2n1 | 7.9 | 20.9 | -9.7 | 0.8 | 1.6
COc1ccc(Cl)cc1NC(=O)C1COc2ccccc2O1 (stereo not drawn) | -8.0 | 14.7 | 32.1* | 0.9 | -1.6
CC1CCCN(C(=S)SCC(=O)c2cc(Br)cc(Br)c2O)C1 (stereo not drawn) | -15.0 | 61.5* | 3.3 | 0.4 | 22.7
Cc1nn(C(C)C(=O)NNC(=S)Nc2ccc(F)cc2)c(C)c1[N+](=O)[O-] (stereo not drawn) | -5.9 | 26.3 | 5.8 | 0.7 | 5.3
COc1cccc(-c2nc(=S)c3c(o2)CCCC3)c1 | 0.0 | 29.5 | 0.9 | 0.7 | 4.5
COC(=O)c1ccc(COc2ccc(/C=N/Nc3cccc(C(=O)O)c3)cc2)cc1 | 6.3 | · | · | · | ·
COc1ccc(C2=Nn3c(nnc3-c3ccncc3)SC2)cc1OC | 9.1 | -4.3 | 49.1* | 1 | -0.7
O=C(Nc1nc(-c2cc(F)ccc2F)cs1)C1=NN(c2ccccc2)C(=O)CC1 | -5.7 | 12.9 | 9.7 | 0.9 | 5.1
O=c1[nH]cc(N=Cc2cc(Cl)cc(Cl)c2O)c(=O)[nH]1 | 18.8 | · | · | · | ·
Cc1nc2cc(-c3ccsc3-n3c(C)ccc3C)[nH]n2c(=O)c1Cl | 14.8 | 64.5* | 17.1 | 0.4 | 6.9
Cc1nn2c(-c3ccccc3)c(-c3ccccc3)nc2[nH]c1=O | -3.3 | 25.8 | 31.7* | 0.7 | 3.8
COC(=O)CCSc1cc(NCCOC(C)=O)c([N+](=O)[O-])c2nonc12 | 21.0 | 24.7 | -0.3 | 0.8 | 16.0
C=CCn1c(SCC(=O)c2ccc(O)c(O)c2)nnc1-c1ccccc1OC | -8.8 | 64.0* | -7.7 | 0.4 | 9.9
CCCOC(=O)C1=C(C)N(C)C(=O)NC1c1cc2c(cc1[N+](=O)[O-])OCO2 (stereo not drawn) | -4.5 | 26.8 | -4.0 | 0.7 | 7.9
CC(NC(=O)CN1C(=O)NC2(CCCCC2C)C1=O)c1ccccc1 (stereo not drawn) | -2.8 | · | · | · | ·
CCOC(=O)c1nn(-c2cccc(Cl)c2)c2nc(Nc3ccccc3)cc(=O)n12 | 15.9 | 12.5 | 34.4* | 0.9 | -6.2
Cc1ccc(C(=O)/C=C/N(C)C)o1 | -5.6 | 10.3 | -0.4 | 0.9 | 5.1
O=C(/C=C/c1cccc(Cl)c1)c1ccc([N+](=O)[O-])o1 | 60.5* | · | · | · | ·
CCc1noc(C)c1C(=O)OCC(=O)c1ccc(NC(C)=O)cc1F | 1.1 | · | · | · | ·
CCN1/C(=C/C=C/c2oc3ccc4ccccc4c3[n+]2CC)Oc2ccc3ccccc3c21 | 50.8* | -24.6 | -19.8 | 1.2 | 2.5
COc1cc(CN2CCN(Cc3ccc(C)cc3)C(CCO)C2)cc(OC)c1O (stereo not drawn) | 12.1 | 38.0 | 9.2 | 0.6 | 58.4*
CCCc1nc2oc(C(=O)OCC)c(N)c2c2c1COC(C)(C)C2 | 10.3 | 12.4 | 0.2 | 0.9 | 1.5
FC(F)(F)c1ccc(Oc2ccc3ccccc3c2Br)nc1 | -2.6 | 4.7 | 34.6* | 1 | -3.4
SMILES | HKDC1 inh | Diaph inh CS | Arbovirus anti | Diaphorase act | G6PDH CS
OCC1OC(n2cnc3c(/C=C(\O)c4ccccc4)ncnc32)C(O)C1O (stereo not drawn) | -1.7 | · | · | · | ·
Cc1cc(NC(=O)c2cccs2)ncc1NC(=O)C(C)C | -2.2 | · | · | · | ·
O=C(CCn1c(=O)oc2ccccc21)N(Cc1ccccc1)c1ccccc1 | 2.5 | 69.2* | -1.3 | 0.3 | 7.2
O=C(NNC(=O)c1cc(O)c(O)c(O)c1)NC1CCCCC1 | -8.9 | 50.5* | 11.8 | 0.5 | 14.8
Cc1cc2c(cc(C(=O)OCC(=O)NC3CCCCC3)n2C)o1 | -1.2 | · | · | · | ·
O=C(N/N=C/c1ccc(O)c([N+](=O)[O-])c1)C1CC1(c1ccccc1)c1ccccc1 (stereo not drawn) | 10.2 | 72.0* | 26.4 | 0.3 | 12.6
Cc1nnc(SCC(=O)N2CCc3ccccc32)s1 | -9.4 | 19.2 | 39.3* | 0.8 | 13.1
Cc1nn(-c2cc(C(F)(F)F)ccc2Cl)c2nc(C(F)(F)F)[nH]c(=O)c12 | -8.0 | 15.0 | 42.0* | 0.8 | 13.1
CCC(C)Sc1nc2c(c(=O)[nH]1)C(c1cccs1)C1=C(CCCC1=O)N2 (stereo not drawn) | 5.3 | 9.0 | 32.9* | 0.9 | -1.9
O=C1CN(C(=O)/C=C/c2ccc(Cl)cc2)c2ccccc2N1 | 6.7 | 11.9 | 31.0* | 0.9 | 14.4
CCCC(=O)Nc1nnc(COC)s1 | -5.4 | 7.8 | 1.0 | 0.9 | -1.8
Cc1c(C(=O)c2ccc(Cl)cc2[N+](=O)[O-])c2ccccn2c1CCC#N | 0.9 | 63.6* | 3.3 | 0.4 | -1.1
COc1ccc(C(=O)NC(=S)NNC(=O)c2cnccn2)cc1OC | -26.1 | 74.4* | -19.4 | 0.3 | -3.0
CC(=O)/C(=N/Nc1cccc(Cl)c1)Sc1nnc(C(O)c2ccccc2)n1-c1ccccc1 (stereo not drawn) | -7.5 | 23.5 | 47.2* | 0.8 | -12.1
CCS(=O)(=O)c1nn2c(N)c(/C=C3/C=CC(=O)C(OC)=C3)c(=O)nc2s1 | 7.3 | 9.7 | -3.8 | 0.9 | -15.5
CC1=CC2=NC(=O)/C(=C/c3cccs3)C(=N)N2O1 | -2.1 | · | · | · | ·
Cc1cccn2c(=O)cc(COC(=O)C(C)Oc3ccccc3)nc12 (stereo not drawn) | -0.5 | · | · | · | ·
CCOC(=O)c1nnn2c1nc(N1CCCCC1)c1ccccc12 | -1.1 | · | · | · | ·
CC1=C(C)/C(=N\OS(=O)(=O)c2ccccc2)C=CC1=O | 18.7 | 100.2* | -35.8 | 0 | 33.8
CCOC(=O)c1c(NC(=O)COC(=O)c2cccnc2OCC)sc(C(=O)N(CC)CC)c1C | -2.8 | · | · | · | ·
COc1ccc(-c2ncncc2-c2csc(C)n2)c(O)c1OC | -6.3 | 0.7 | 9.4 | 1 | 0.4
Cc1cccc(-c2c3c(=O)n(C)c(=O)n(C)c3c3nnc4ccccc4n23)c1 | -3.1 | · | · | · | ·
CCn1c2ccccc2c2cc(/C=N/n3cnnc3)ccc21 | 0.6 | 17.7 | 1.5 | 0.8 | -7.6
CCOc1ccc(S(=O)(=O)/N=C(/Nc2ccc(C(C)=O)cc2)c2ccccc2)cc1 | 5.9 | · | · | · | ·
CCOC(=O)c1c(-c2ccccc2)csc1NC(=S)N(CC)CC | 17.1 | 10.8 | 37.3* | 0.9 | -14.6
CCn1c2ccccc2c2cc(/C=N/n3cn[nH]c3=S)ccc21 | 3.8 | 61.6* | 1.1 | 0.4 | 3.3
CCOC(=O)c1ccccc1NC(=O)COC(=O)CCNS(=O)(=O)c1cccs1 | -1.3 | · | · | · | ·
CCOc1ccccc1C(=O)NCC(=O)OCC(=O)N1CCCC1 | -9.3 | · | · | · | ·
